Screening results (PubChem BioAssay)
RAM inhibit: inhibitors of the yeast RAM network | AID 868 | 190,000 tested, 1.8% active | inhibition, % at 50 µM | S. cerevisiae dse1pr::URA3 reporter, 5-FOA growth OD615, 2 d; analog-sensitive cbk1-as2 kinase mutant strain;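 active = inhibition above a set limit, 3 SD over mean compound inhibition, cut at about 8.4% in these data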;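 also: 0% = DMSO-only wells with no growth and 100% = 10 µM 1-NA-PP1 full growth; inhibition rescues growth on 5-FOA so higher OD means more RAM inhibition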
NPY Y1 blocker: blocks the human neuropeptide Y Y1 receptor | P25929 | 200,000 tested, 1% active | HEK293-CNG Y1 cells, membrane potential fluorescence; NPY at EC95, then isoproterenol | inhibition, % at 3.6 µM;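 active = inhibition above the campaign mean inhibition of all tested compounds plus 3 SD, cut at about 20% in these data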;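 also: 0% = DMSO wells given NPY plus isoproterenol and 100% = isoproterenol alone without NPY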
Target sequence (P25929 whole entry, looked up): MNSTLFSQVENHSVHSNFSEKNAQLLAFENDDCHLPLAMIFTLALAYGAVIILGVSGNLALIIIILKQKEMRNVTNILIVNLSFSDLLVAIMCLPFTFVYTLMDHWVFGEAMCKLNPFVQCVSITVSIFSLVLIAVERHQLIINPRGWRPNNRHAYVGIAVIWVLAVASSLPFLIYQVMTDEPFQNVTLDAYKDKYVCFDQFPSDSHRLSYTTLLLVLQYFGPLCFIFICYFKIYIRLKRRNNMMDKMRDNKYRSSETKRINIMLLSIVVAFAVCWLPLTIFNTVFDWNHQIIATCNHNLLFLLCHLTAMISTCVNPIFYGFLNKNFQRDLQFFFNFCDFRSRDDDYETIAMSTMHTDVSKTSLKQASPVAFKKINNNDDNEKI
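Material: HEK293 Y1/CNG channel cell line; also added: NPY (25 nM), isoproterenol (1 µM), Ro 20-1724 (25 µM); doses: one concentration, 3.6 µM, in 0.4% DMSO; schedule: compound incubation 1 h at room temperature, readout 45 min post-stimulation; technique: membrane potential fluorescence; measure: fluorescence ratio normalized to % inhibition between controls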
Insulin prom inh: TRM-6 insulin promoter activity inhibition; TRM-6 cells, insulin promoter-eGFP reporter, imaging; reporter expression induced with tamoxifen; 130,000 tested, 0.9% active; inhibition, % at 2 µM;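 active = inhibition above the mean plus 3 SD, with well images judged a real hit on visual review, cut at about 60% in these data, passing the limit was not always enough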
NPY1 pot ag: human NPY-Y1 potentiation or agonism, primary screen; activation, % at 3.6 µM; P25929; 220,000 tested, 0.37% active; NPY-Y1 expressing cells, potentiator/agonist activation; in the data active = activation above about 33%, passing the limit was not always enough;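 also: cells stimulated with NPY at EC10 then isoproterenol at EC100; 0% = low agonist plus stimulus and 100% = saturating agonist plus stimulus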
NPY2 pot ag: potentiates or activates human NPY-Y2 receptor; activation, % at 3.6 µM; AID 1359; cells expressing NPY-Y2, potentiator/agonist read-out; P49146; 220,000 tested, 0.45% active; in the data active = activation above about 27%;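 also: cells stimulated with NPY near EC25 plus isoproterenol at EC100; 0% = vehicle plus submaximal agonist and 100% = vehicle plus saturating agonist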
NPY-Y2 antag: antagonists of human neuropeptide Y receptor Y2. 140,000 tested, 0.99% active. NPY-Y2 expressing cells, antagonist mode. inhibition, % at 2.7 µM; in the data active = inhibition above about 17%;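 also: 0% = vehicle with agonist challenge and 100% = reference antagonist with challenge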
The depositor's hits bear a star. Most compounds without a hit are left out; they make up all but 3.8% or so of the library.

Screening CCN1C(=O)C(CC(=O)Nc2ccc(OC)cc2)N(CCc2ccccc2)C1=S (centres undefined) returned RAM inhibit 2, NPY Y1 blocker -1, Insulin prom inh -75, NPY1 pot ag 22 and NPY2 pot ag 13.
For CC(=O)Cn1ncc(Br)c(Br)c1=O the results were RAM inhibit 9.9*, NPY Y1 blocker 1, NPY1 pot ag 5 and NPY2 pot ag -4.
O=C1CC(c2ccc(O)cc2)Oc2cc(O)cc(O)c21 (centres undefined) was read as RAM inhibit 1, NPY Y1 blocker -4, Insulin prom inh -14, NPY1 pot ag 6, NPY2 pot ag 3 and NPY-Y2 antag -2.
COC(=O)c1ccc(C2C(C#N)=C(N)Oc3cc(C)n(C)c(=O)c32)cc1 (centres undefined) was read as RAM inhibit -1, NPY Y1 blocker -1, Insulin prom inh 76*, NPY1 pot ag -28, NPY2 pot ag 6 and NPY-Y2 antag 3.
`COc1ccccc1-n1c(SCC(=O)OC(C)C)nc2cccnc21` gave NPY1 pot ag 6 and NPY2 pot ag 9.
CC12CC3CC(C)(C1)CC(CN)(C3)C2 was read as RAM inhibit 0, NPY Y1 blocker 17, Insulin prom inh 11, NPY1 pot ag 37*, NPY2 pot ag 34* and NPY-Y2 antag 16.
`O=C(Cn1c(C(F)(F)F)nc2ccccc21)Nc1ccccc1N1CCOCC1` gave RAM inhibit 1, NPY Y1 blocker 10, Insulin prom inh -70, NPY1 pot ag 9, NPY2 pot ag -31 and NPY-Y2 antag 1.
For CC1(C)Cc2c(sc3c2C(=O)N(c2ccccc2)C2=NCCN23)CS1 the results were RAM inhibit 0, NPY Y1 blocker 5, Insulin prom inh 3, NPY1 pot ag 15, NPY2 pot ag 5 and NPY-Y2 antag -3.
C=C(C)C1CC=C(C)/C(=N/NC(=O)c2ccc(NC(=O)CCC)cc2)C1 (centres undefined) was read as RAM inhibit 3, NPY Y1 blocker 3, Insulin prom inh 83*, NPY1 pot ag -19, NPY2 pot ag -6 and NPY-Y2 antag 3.
`O=C(c1ccc2c(c1)OCO2)N(Cc1cccs1)C1(C(=O)NC2CCCCC2)CCCCC1` gave RAM inhibit 3, NPY Y1 blocker 55*, Insulin prom inh -57, NPY1 pot ag -10, NPY2 pot ag -13 and NPY-Y2 antag 37*.
Screening Cc1cc(C(F)(F)F)c(C#N)c(N2CCOCC2)n1 returned RAM inhibit 0, NPY Y1 blocker -5, Insulin prom inh 0, NPY1 pot ag 9, NPY2 pot ag -4 and NPY-Y2 antag 1.
`Cc1ccc(NC(=O)c2ccccc2NS(=O)(=O)c2ccc(F)cc2)cc1S(=O)(=O)N1CCCCC1` gave RAM inhibit 8.9*, NPY Y1 blocker -3, NPY1 pot ag 12, NPY2 pot ag 3 and NPY-Y2 antag 2.
`Cc1ccc(-c2csc(C3=C(O)CN(NC(=O)c4ccc([N+](=O)[O-])cc4)C3=N)n2)cc1` gave RAM inhibit 8.6*, NPY Y1 blocker 7, Insulin prom inh -24, NPY1 pot ag -12 and NPY2 pot ag -6.
`CCOC(=O)C1=C(C)N(C)C(C)=C(C(=O)OCC)C1c1ccc(C(=O)OC)cc1` gave RAM inhibit 0, NPY Y1 blocker 35*, Insulin prom inh -4, NPY1 pot ag -15, NPY2 pot ag -13 and NPY-Y2 antag 25*.
`Nc1c(C(=O)Nc2ccccc2)sc2nc3c(c(-c4ccco4)c12)CCCC3` gave RAM inhibit 3, NPY Y1 blocker 6, Insulin prom inh 6, NPY1 pot ag -50, NPY2 pot ag -16 and NPY-Y2 antag 0.
COc1ccc(C)cc1S(=O)(=O)Nc1ccc(F)cc1 was read as RAM inhibit 0, NPY Y1 blocker 3, Insulin prom inh -28, NPY1 pot ag -7, NPY2 pot ag 21 and NPY-Y2 antag 2.
`Cc1ccc(S(=O)(=O)NN2C(=O)/C(=C/c3cccn3C)SC2=S)cc1` gave RAM inhibit 5, NPY Y1 blocker 28*, Insulin prom inh -32, NPY1 pot ag -42, NPY2 pot ag -26 and NPY-Y2 antag 9.
CCn1c(-c2cccn(Cc3ccc(Cl)cc3Cl)c2=O)n[nH]c1=S was read as RAM inhibit 4, NPY Y1 blocker 0, NPY1 pot ag 0 and NPY2 pot ag 4.
`O=C(CCc1ccc(S(=O)(=O)NCCc2ccccc2)cc1)Nc1ccc2c(c1)OCO2` gave RAM inhibit 3, NPY Y1 blocker 2, Insulin prom inh 25, NPY1 pot ag 9, NPY2 pot ag 5 and NPY-Y2 antag 0.
`CC1(C(=O)N(Cc2ccccc2)Cc2ccccc2)CC1(Br)Br` (centres undefined) gave RAM inhibit 8.8*, NPY Y1 blocker 6, Insulin prom inh -121, NPY1 pot ag -27, NPY2 pot ag -17 and NPY-Y2 antag 12.
Screening O=C(CCc1nnc(CCCCc2ccccc2)o1)N1CCC(N2CCCC2)CC1 returned RAM inhibit -1, NPY Y1 blocker 0, Insulin prom inh 45, NPY1 pot ag 4 and NPY2 pot ag -3.
For CCOC(=O)CSc1nc2c(sc(=S)n2Cc2ccco2)c(=O)n1-c1ccc(F)cc1 the results were RAM inhibit 7, NPY Y1 blocker 21*, Insulin prom inh 6, NPY1 pot ag -2, NPY2 pot ag -14 and NPY-Y2 antag 19*.
`COC(=O)[C@@]1(Cc2ccc(OC)cc2)[C@H]2c3cc(C(=O)N(C)C)n(C[C@H](O)CO)c3C[C@H]2CN1C(=O)c1ccccc1` gave RAM inhibit -1, NPY Y1 blocker -1, Insulin prom inh 55, NPY1 pot ag 1, NPY2 pot ag 4 and NPY-Y2 antag 2.
For O=C(CSc1nc(-c2ccc(F)cc2)cc(C(F)(F)F)n1)NCCN1CCOCC1 the results were RAM inhibit 1, NPY Y1 blocker -2, Insulin prom inh -26, NPY1 pot ag -14, NPY2 pot ag -6 and NPY-Y2 antag 0.
COC(=O)c1ccc(CSc2nc3ccccc3o2)cc1 was read as RAM inhibit 8.8*, NPY Y1 blocker 10, Insulin prom inh 81*, NPY1 pot ag -7, NPY2 pot ag -10 and NPY-Y2 antag 3.
`CCc1ccc(OCC(O)CNC(C)(C)C)cc1` (centres undefined) gave RAM inhibit 2, NPY Y1 blocker -16, Insulin prom inh 19, NPY1 pot ag 93*, NPY2 pot ag 96* and NPY-Y2 antag 4.
Screening CCOC(=O)c1c(C)[nH]c(C(=O)NCc2ccco2)c1C returned RAM inhibit 1, NPY Y1 blocker -5, NPY1 pot ag 0 and NPY2 pot ag 12.
CC1CCc2sc3nc(NCc4ccco4)n4ncnc4c3c2C1 (centres undefined) was read as RAM inhibit 3, NPY Y1 blocker 7, NPY1 pot ag -16, NPY2 pot ag -6 and NPY-Y2 antag 6.
COC(=O)c1sc(NC(=O)c2cnccn2)c(C(=O)OC)c1C was read as NPY Y1 blocker -2, Insulin prom inh 31, NPY1 pot ag 2, NPY2 pot ag -1 and NPY-Y2 antag 2.
